Bioassay records from PubChem.
Sampled rows, rich in hits. Any-hit rate of the full collection: about 2.3%.
STEP block: blocks human striatal-enriched tyrosine phosphatase | AID 588621 | recombinant STEP, OMFP fluorogenic substrate, fluorescence | P54829 | actives 0.25% (n = 360,000) | inhibition, % at 20 µM;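 active = inhibition at 20 µM, scaled per plate between control wells, above about 37%, limit read from the data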;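 note: 0% = DMSO with enzyme and substrate and 100% = substrate only without enzyme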
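System: STEP (striatal-enriched tyrosine phosphatase) enzyme, cell-free; medium: Bis-Tris pH 6.0 buffer with DTT, detergent; dosing: 20 µM, 1% DMSO; times: reaction 20 min, ambient temperature; detection: fluorescence, 480/540 nm; read-out basis: normalized % inhibition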
DNMT1 block: inhibitors of human DNMT1; P26358; DNMT1 molecular beacon, Hinp1I cleavage, fluorescence; inhibition (reported as % activation of signal), % at 10 µM; actives 0.83% (n = 360,000); in the data active = inhibition above about 50%
Scp1 inh: blocks human Scp-1 phosphatase activity; Q9GZU7; Recombinant Scp1, phosphopeptide, malachite green phosphate absorbance; AID 493091; actives 0.88% (n = 340,000); inhibition, % at 20 µM;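 active = inhibition above about 50% at 20 µM, limit read from the data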;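 note: plate controls were DMSO wells with enzyme for no effect and wells lacking enzyme for full effect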
Target sequence (Q9GZU7 76-261 limits assumed): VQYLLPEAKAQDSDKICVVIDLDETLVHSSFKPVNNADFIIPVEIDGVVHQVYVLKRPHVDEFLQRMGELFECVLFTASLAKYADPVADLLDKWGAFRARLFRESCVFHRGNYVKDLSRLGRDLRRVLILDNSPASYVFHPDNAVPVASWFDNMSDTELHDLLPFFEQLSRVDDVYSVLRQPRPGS
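Material – SCP-1 phosphatase catalytic domain, residues 76-261 · Buffer or medium – Acidic Tris acetate buffer with magnesium and detergent · Also added – Phospho 17-mer peptide substrate · Compound – single 20 µM dose, 1% DMSO · Times – 45 min room-temperature reaction, 5 min colour, 30 min stabiliser · Technique – Phosphate-binding colour reagent, absorbance read at 630 nm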
LMPTP inh: LMPTP (human) inhibition; recombinant LMPTP-A, OMFP fluorogenic substrate, fluorescence intensity; inhibition, % at 20 µM; actives 0.22% (n = 360,000);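 active = compounds that cut the enzyme signal by at least half of the control window in the single-dose screen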;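 note: plate controls were DMSO wells with enzyme plus substrate for no effect and substrate without enzyme for full effect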
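material = LMPTP-A | quantity = 0.625 nM enzyme | reagent = OMFP substrate, 400 µM final | buffer or medium = Bis-Tris pH 6.0, DTT, detergent | detection = endpoint fluorescence intensity from OMFP dephosphorylation | dosing = single 20 µM dose | read-out basis = % inhibition relative to no-enzyme and uninhibited control wells | control set = no-enzyme and uninhibited controls | timing = 50 min at room temperature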
SUMO1 PPI mod: modulators of human SUMO1-mediated protein-protein interactions; SUMO1 binding to a labelled peptide, TR-FRET, 1 h; inhibition, % at 20 µM; actives 0.33% (n = 360,000); in the data active = inhibition above about 37%
Rpn11 block: blocks the human proteasome subunit Rpn11. actives 0.59% (n = 360,000). inhibition, % at 20 µM. human 26S proteasome, Ub4-pepOG fluorescence polarization; 20S core pre-blocked with epoxomicin. O00487;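 active = inhibition at 20 µM, scaled to each plate's controls, above about 33%, limit read from the data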
Target sequence (O00487 whole entry, looked up): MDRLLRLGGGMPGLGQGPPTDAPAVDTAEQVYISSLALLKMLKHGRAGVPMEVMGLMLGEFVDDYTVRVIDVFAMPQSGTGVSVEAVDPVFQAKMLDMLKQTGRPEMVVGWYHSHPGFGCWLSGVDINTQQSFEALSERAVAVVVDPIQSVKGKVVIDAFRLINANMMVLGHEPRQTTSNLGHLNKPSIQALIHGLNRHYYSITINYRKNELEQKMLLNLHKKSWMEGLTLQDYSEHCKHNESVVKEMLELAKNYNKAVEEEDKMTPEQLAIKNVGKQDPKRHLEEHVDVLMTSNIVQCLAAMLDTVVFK
Scp1 confirm: confirmation of human Scp-1 phosphatase inhibitors. inhibition, % at 20 µM. recombinant SCP-1 catalytic domain, phosphate release, malachite green absorbance. actives 61% (n = 2,500). shares compounds with Scp1 inh;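 note: plate controls were DMSO with enzyme for no effect and buffer wells lacking enzyme for full effect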
Scp-1 MG ctr: interferes with malachite green readout, flagging false Scp-1 hits; shares compounds with Scp1 inh; Colorimetric interference counterscreen, malachite green absorbance 630 nm; apparent inhibition (interference), % at 20 µM; 2,500 tested, under 10 active; AID 540313;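 note: compounds added after enzyme reaction finished so only phosphate colour detection is probed; plate controls were DMSO wells with completed Scp-1 reaction for no effect and substrate wells lacking enzyme for full effect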
Scp-1 Tm shift: binds human Scp-1, shifting its melting temperature. actives 25% (n = 1,500). shares compounds with Scp1 inh. thermal shift relative to vanadate control, % at 40 µM. Recombinant SCP1, Sypro Orange thermal shift Tm;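 active = substances whose mean melting-temperature shift, as a percentage of the reference inhibitor's shift, reaches about 5.3%, limit read from the data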;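 note: 0% = Tm of DMSO wells and 100% = Tm with sodium orthovanadate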
* = called active by the depositor; x = no result given.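 Rule for the calls, unless noted: active = inhibition of at least 30% at 20 µM; inactive = the rest.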

SMILES | STEP block | DNMT1 block | Scp1 inh | LMPTP inh | SUMO1 PPI mod | Rpn11 block | Scp1 confirm | Scp-1 MG ctr | Scp-1 Tm shift
CC[n+]1c(/C=C/N(C)c2ccccc2)n(-c2ccccc2)c2ccc(-c3nc4ccccc4s3)cc21 | 10 | -1 | 32 | 83* | -84 | -2 | x | x | x
CO[C@@]1(NC(=O)Cc2cccs2)C(=O)N2C(C(=O)O)=C(COC(N)=O)CS[C@@H]21 | 5 | 6 | 52* | -1 | 8 | 1 | 41* | -10 | 2
Cn1nc(CC(=O)NC2CCCCCC2)c2ccccc2c1=O | 4 | 2 | 76* | -2 | -2 | -4 | -17 | -16 | x
C#CCNC(=O)C[C@@H]1C[C@@]2(C(=O)OC)CC(C)(C)CC=C2N(Cc2ccccc2)C1=O | x | x | x | -1 | 1 | x | x | x | x
CCOC(=O)c1cc(C#N)c(SCC(=O)c2cc(C#N)c(SC)nc2C)[nH]c1=O | 6 | -4 | 89* | 2 | 14 | -9 | 23 | -12 | x
C/C(=N\NC(=O)c1cc(-c2cccc([N+](=O)[O-])c2)n[nH]1)c1ccccc1O | 97* | 60* | 96* | 9 | -15 | 38 | 85* | -6 | 6.3*
CCC(c1nnnn1Cc1ccco1)N1CCC(C(N)=O)CC1 (configuration not stated) | 0 | 10 | -2 | -4 | 1 | -1 | x | x | x
CC(=O)Nc1cc2c(c(Cl)c1Cl)-c1ccccc1C2=O | 6 | 17 | 80* | 23 | 37 | 4 | -15 | -13 | x
Cc1ccc(NC(=O)CSc2nc(=O)n(CCN(C)C)c3c2CCCC3)cc1Cl | 4 | 1 | 0 | 3 | 9 | 1 | x | x | x
Cc1nnc2ccc(-c3ccc(NC(=O)c4ccco4)cc3)nn12 | 1 | 12 | 89* | 7 | 52* | 0 | 18 | -12 | x
O=C(Nc1ccc(F)cc1)C(c1cc2ccccc2o1)N1CCN(CC(=O)N2CCCC2)CC1 (configuration not stated) | x | x | x | -1 | 2 | x | x | x | x
CCOC(=O)CCC(NC(=O)CCCCC(=O)NC(CCC(=O)OCC)C(=O)OCC)C(=O)OCC (configuration not stated) | -1 | 2 | 1 | -2 | 0 | 0 | x | x | x
CN1C(=O)CCC2(c3ccccc3)CC=C(O)C=C12 (configuration not stated) | 1 | -1 | -5 | 1 | 4 | 5 | x | x | x
CCOc1cc(S(=O)(=O)Nc2cc(C)cc(C)c2)ccc1Cl | 2 | -14 | 66* | 3 | 1 | 3 | -22 | -16 | x
Cc1ccc(C(=O)CSC2=C(C#N)C(c3ccco3)CC(=O)N2)c(C)c1 (configuration not stated) | 7 | 64* | 61* | 2 | -11 | -6 | 56* | -11 | 2
O=C(O)Cc1ccccc1C(=O)O | -4 | 12 | -3 | -2 | 4 | -2 | x | x | x
O=C(O)C1Cc2ccccc2CN1C(=O)COc1ccc(Br)cc1 (configuration not stated) | 5 | 10 | 53* | -1 | 20 | 4 | 55* | -14 | 0
Cc1ccc(NCC(=O)N/N=C/c2cccc(Br)c2)cc1 | -2 | 4 | 2 | 3 | 1 | 0 | x | x | x
O=C(CCNC(=O)C1CCN(S(=O)(=O)c2ccc(F)cc2)CC1)NCc1ccncc1 | -2 | -3 | -2 | 0 | -5 | -3 | x | x | x
COc1ccc(/C=C/C(=O)OCc2cc(=O)n3c(n2)sc2ccccc23)cc1 | 3 | 6 | -2 | 3 | -5 | 3 | x | x | x
Cc1nc(SCCO)c([N+](=O)[O-])[nH]1 | 0 | -1 | -7 | 1 | -11 | -2 | x | x | x
C=CCNC(=O)c1ccc2c(c1)N(CC)C(=O)c1ccccc1S2 | -5 | 0 | -5 | -2 | 1 | -1 | x | x | x
